ChEMBL document CHEMBL1275496, “In vivo pharmacodynamic target investigation for micafungin against Candida albicans and C. glabrata in a neutropenic murine candidiasis model” (Antimicrob Agents Chemother, 2008)
Converted amounts (≈) assume the structure as drawn. *1 amine or outer side, *2 acyl side, *3 side chain or, on linkers, in order; H or OH if unused. Where a SMILES comes first, the peptide text is derived from it. Bridges are numbered along the chain shown (N, C = ends). [ ]: non-standard residue; d: D form. The star is where a group is joined. hTyr(3S-OH,4S-OH,3'-OSO3H) = N[C@H](C(=O)O)[C@H](O)[C@@H](O)c1ccc(O)c(OS(=O)(=O)O)c1; Orn(4R-OH,5R-OH) = O=C([C@H](C[C@@H](O)[C@@H](O)N[*:3])N[*:1])[*:2]; Pro(3S-OH,4S-Me) = C[C@H]1CN[C@H](C(=O)O)[C@H]1O; X1 = CCCCCOc1ccc(-c2cc(-c3ccc(C(=O)*)cc3)no2)cc1; Gln(3R-OH) = NC(=O)C[C@@H](O)[C@H](N)C(=O)O; Hyp = O=C(O)[C@@H]1C[C@@H](O)CN1

Tests used:
[1] = Ratio of AUC in ICR/Swiss neutropenic mouse at 1-Log kill dose of 5.46 mg/kg, ip after 24 hrs to MIC for Candida glabrata isolate 5592; type: functional; details: route intraperitoneal
Nakaseomyces glabratus [2] = assay: Fungistatic activity against Candida glabrata isolate 34341 infected in ICR/Swiss neutropenic mouse after 24 hrs; type: functional
Outline: (§1)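 Neutropenic female ICR/Swiss mice received cyclophosphamide sc at 150 mg/kg on day −4, 100 mg/kg on day −1 and 100 mg/kg on day +2. Mice were infected iv via the tail vein, and ip micafungin in 0.15 M NaCl started 2 h later. Six dose levels from 0.078 to 80 mg/kg/24 h were given q24h for 4 days, 3 mice per dose. Kidney CFU were counted at 96 h. The static dose was derived from a sigmoid Emax (Hill) fit.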

Candida albicans [3] = assay: Antifungal activity against Candida albicans isolate K1 infected in ICR/Swiss neutropenic mouse assessed as dose required for 1-log kill after 24 hrs; type: functional
Outline: (§2)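 Neutropenic mice (cyclophosphamide sc 150 mg/kg day −4, 100 mg/kg day −1 and +2) infected iv by tail vein 2 h before therapy. Micafungin given ip every 24 h for 4 days at six fourfold-spaced dose levels, 0.078–80 mg/kg/24 h, 3 mice per group. Kidney CFU read at 96 h. Hill-model fit; dose giving 1 log10 below start-of-therapy burden.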

[4] = Ratio of AUC in ICR/Swiss neutropenic mouse at static dose of 0.90 mg/kg, ip after 24 hrs to MIC for Candida glabrata isolate 5376; type: functional; details: dose 0.9 mg/kg; route intraperitoneal
[5] = Ratio of AUC in ICR/Swiss neutropenic mouse at static dose of 2.84 mg/kg, ip after 24 hrs to MIC for Candida albicans isolate K1; type: functional; details: route intraperitoneal
[6] = Ratio of fAUC in ICR/Swiss neutropenic mouse at 1-Log kill dose of 4.60 mg/kg, ip after 24 hrs to MIC for Candida albicans isolate 98-17; type: functional; details: dose 4.6 mg/kg; route intraperitoneal
[7] = Ratio of fAUC in ICR/Swiss neutropenic mouse at 1-Log kill dose of 7.89 mg/kg, ip after 24 hrs to MIC for Candida glabrata isolate 33616; type: functional; details: route intraperitoneal
[8] = AUC (0 to infinity) in Candida infected ICR/Swiss neutropenic mouse at 5 mg/kg, ip; type: ADME, organism-based; parameters: dose 5 mg/kg, route intraperitoneal, time infinity; details: plasma
Outline: (§3)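 Single intraperitoneal micafungin doses (80, 20, 5 mg/kg in 0.2 ml, 0.15 M NaCl) given to infected neutropenic mice. Serum was taken from 3 mice per time point at 1, 2, 4, 6, 8, 12, 24 and 48 h. Drug was measured by microbiologic assay with C. albicans K1 (LLOQ 0.12 μg/ml). Noncompartmental analysis; half-life by nonlinear least squares; AUC by trapezoidal rule.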

[9] = Ratio of fAUC in ICR/Swiss neutropenic mouse at static dose of 2.18 mg/kg, ip after 24 hrs to MIC for Candida glabrata isolate 34341; type: functional; details: route intraperitoneal
[10] = Ratio of fAUC in ICR/Swiss neutropenic mouse at 1-Log kill dose of 5.46 mg/kg, ip after 24 hrs to MIC for Candida glabrata isolate 5592; type: functional; details: route intraperitoneal
Candida albicans [11] = assay: Antifungal activity against Candida albicans isolate 98-210 by CLSI method; type: functional
Outline: (§4)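 Broth microdilution MIC per CLSI M27-A2. Two endpoints were read against the drug-free control well: partial inhibition (M1, CLSI recommended) and complete inhibition (M2). Tests were run in duplicate on four separate occasions, and the value is the mean.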

[12] = Ratio of fAUC in ICR/Swiss neutropenic mouse at 1-Log kill dose of 1.40 mg/kg, ip after 24 hrs to MIC for Candida glabrata isolate 33609; type: functional; details: dose 1.4 mg/kg; route intraperitoneal
[13] = Ratio of AUC in ICR/Swiss neutropenic mouse at 1-Log kill dose of 20.6 mg/kg, ip after 24 hrs to MIC for Candida glabrata isolate 37661; type: functional; details: route intraperitoneal
Nakaseomyces glabratus [14] = assay: Fungistatic activity against Candida glabrata isolate 35315 infected in ICR/Swiss neutropenic mouse after 24 hrs; type: functional; outline: as §1
Nakaseomyces glabratus [15] = assay: Antifungal activity against Candida glabrata isolate 33609 by CLSI method; type: functional; outline: as §4
Nakaseomyces glabratus [16] = assay: Fungistatic activity against Candida glabrata isolate 32930 infected in ICR/Swiss neutropenic mouse after 24 hrs; type: functional; outline: as §1
[17] = Ratio of AUC in ICR/Swiss neutropenic mouse at 1-Log kill dose of 2.0 mg/kg, ip after 24 hrs to MIC for Candida glabrata isolate 5376; type: functional; details: route intraperitoneal
[18] = Ratio of AUC in ICR/Swiss neutropenic mouse at 1-Log kill dose of 3.77 mg/kg, ip after 24 hrs to MIC for Candida glabrata isolate 35315; type: functional; details: route intraperitoneal
[19] = Ratio of AUC in ICR/Swiss neutropenic mouse at static dose of 1.80 mg/kg, ip after 24 hrs to MIC for Candida glabrata isolate 5592; type: functional; details: dose 1.8 mg/kg; route intraperitoneal
Nakaseomyces glabratus [20] = assay: Fungistatic activity against Candida glabrata isolate 5592 infected in ICR/Swiss neutropenic mouse after 24 hrs; type: functional; outline: as §1
Nakaseomyces glabratus [21] = assay: Antifungal activity against Candida glabrata isolate 5376 infected in ICR/Swiss neutropenic mouse assessed as dose required for 1-log kill after 24 hrs; type: functional; outline: as §2
Nakaseomyces glabratus [22] = assay: Antifungal activity against Candida glabrata isolate 34341 infected in ICR/Swiss neutropenic mouse assessed as dose required for 1-log kill after 24 hrs; type: functional; outline: as §2
[23] = Ratio of AUC in ICR/Swiss neutropenic mouse at static dose of 2.18 mg/kg, ip after 24 hrs to MIC for Candida glabrata isolate 34341; type: functional; details: route intraperitoneal
[24] = Half life in Candida infected ICR/Swiss neutropenic mouse at 80 mg/kg, ip; type: ADME, organism-based; parameters: dose 80 mg/kg, route intraperitoneal; details: in vivo; outline: as §3
Mus musculus = assay: (§5) Cmax in Candida infected ICR/Swiss neutropenic mouse at 20 mg/kg, ip; type: ADME, organism-based; parameters: dose 20 mg/kg, route intraperitoneal; details: in vivo; outline: as §3
[25] = as §5; type: ADME, organism-based; parameters: dose 20 mg/kg, route intraperitoneal; details: ICR/Swiss, in vivo; outline: as §3
Nakaseomyces glabratus [26] = assay: Antifungal activity against Candida glabrata isolate 32930 infected in ICR/Swiss neutropenic mouse assessed as dose required for 1-log kill after 24 hrs; type: functional; outline: as §2
Candida albicans [27] = assay: Fungistatic activity against Candida albicans isolate 98-17 infected in ICR/Swiss neutropenic mouse after 24 hrs; type: functional; outline: as §1
Nakaseomyces glabratus [28] = assay: Antifungal activity against Candida glabrata isolate 5376 by CLSI method; type: functional; outline: as §4
[29] = Ratio of AUC in ICR/Swiss neutropenic mouse at static dose of 9.25 mg/kg, ip after 24 hrs to MIC for Candida glabrata isolate 37661; type: functional; details: route intraperitoneal
[30] = Ratio of AUC in ICR/Swiss neutropenic mouse at 1-Log kill dose of 2.36 mg/kg, ip after 24 hrs to MIC for Candida albicans isolate 580; type: functional; details: route intraperitoneal
Nakaseomyces glabratus [31] = assay: Fungistatic activity against Candida glabrata isolate 570 infected in ICR/Swiss neutropenic mouse after 24 hrs; type: functional; outline: as §1
Candida albicans [32] = assay: Fungistatic activity against Candida albicans isolate 98-210 infected in ICR/Swiss neutropenic mouse after 24 hrs; type: functional; outline: as §1
Nakaseomyces glabratus [33] = assay: Antifungal activity against Candida glabrata isolate 5592 infected in ICR/Swiss neutropenic mouse assessed as dose required for 1-log kill after 24 hrs; type: functional; outline: as §2
Nakaseomyces glabratus [34] = assay: Antifungal activity against Candida glabrata isolate 5592 by CLSI method; type: functional; outline: as §4

Work on `CCCCCOc1ccc(-c2cc(-c3ccc(C(=O)N[C@H]4C[C@@H](O)[C@@H](O)NC(=O)[C@@H]5[C@@H](O)[C@@H](C)CN5C(=O)[C@H]([C@H](O)CC(N)=O)NC(=O)[C@H]([C@H](O)[C@@H](O)c5ccc(O)c(OS(=O)(=O)O)c5)NC(=O)[C@@H]5C[C@@H](O)CN5C(=O)[C@H]([C@@H](C)O)NC4=O)cc3)no2)cc1` [MICAFUNGIN] (X1-[Orn(4R-OH,5R-OH)]T[Hyp][hTyr(3S-OH,4S-OH,3'-OSO3H)][Gln(3R-OH)][Pro(3S-OH,4S-Me)]; lactam 1-C) yielded a RatioAUC/MIC [1] of 10000, an Activity (Nakaseomyces glabratus [2]) of 2.18 mg/kg and an Activity (Candida albicans [3]) of 4.08 mg/kg. For the same compound, the RatioAUC/MIC [4] was 3571, the RatioAUC/MIC [5] was 5200 and the fAUC/MIC [6] was 10.6. For the same compound, the fAUC/MIC [7] was 2.2, the AUC(0-inf) [8] was 138 µg·h/mL and the fAUC/MIC [9] was 2.51. For the same compound, the fAUC/MIC [10] was 25, the MIC (Candida albicans [11]) was 0.03 µg/mL (≈ 0.0236 µM) and the MIC50 (Candida albicans [11]) was 0.016 µg/mL (≈ 0.0126 µM). It also gave a fAUC/MIC [12] of 6.5, a RatioAUC/MIC [13] of 2080 and an Activity (Nakaseomyces glabratus [14]) of 2.4 mg/kg. It also gave an MIC (Nakaseomyces glabratus [15]) of 0.016 µg/mL (≈ 0.0126 µM), an MIC50 (Nakaseomyces glabratus [15]) of 0.016 µg/mL (≈ 0.0126 µM) and an Activity (Nakaseomyces glabratus [16]) of 0.06 mg/kg. It also gave a RatioAUC/MIC [17] of 7886, a RatioAUC/MIC [18] of 1733 and a RatioAUC/MIC [19] of 3333. It also gave an Activity (Nakaseomyces glabratus [20]) of 1.8 mg/kg, an Activity (Nakaseomyces glabratus [21]) of 2 mg/kg and an Activity (Nakaseomyces glabratus [22]) of 4.26 mg/kg. For the same compound, the RatioAUC/MIC [23] was 1003, the half-life [24] was 16 h and the Cmax (Mus musculus) was 28000 ng/mL. For the same compound, the Cmax [25] was 28000 ng/mL, the Activity (Nakaseomyces glabratus [26]) was 1.69 mg/kg and the Activity (Candida albicans [27]) was 2.53 mg/kg. It also gave an MIC (Nakaseomyces glabratus [28]) of 0.016 µg/mL (≈ 0.0126 µM), an MIC50 (Nakaseomyces glabratus [28]) of 0.008 µg/mL (≈ 0.0063 µM) and a RatioAUC/MIC [29] of 984. The RatioAUC/MIC [30] was 1686, the Activity (Nakaseomyces glabratus [31]) was 3.76 mg/kg and the Activity (Candida albicans [32]) was 2.84 mg/kg. It also gave an Activity (Nakaseomyces glabratus [33]) of 5.46 mg/kg, an MIC (Nakaseomyces glabratus [34]) of 0.03 µg/mL (≈ 0.0236 µM) and an MIC50 (Nakaseomyces glabratus [34]) of 0.016 µg/mL (≈ 0.0126 µM).
